Reference: ChEMBL document CHEMBL1240414, “Synthesis and anticonvulsant activity of new 6-methyl-1-substituted-4,6-diazaspiro[2.4]heptane-5,7-diones” (Eur J Med Chem, 2010)
Calls of active or inactive are those of the source.

Legend:
Mus musculus [1] = assay: Anticonvulsant activity in Kunming mouse assessed as protection against maximal electroshock-induced seizures at 30 mg/kg, ip after 0.5 hrs; assay type: functional, organism-based; design: dose 30 mg/kg
Mus musculus [2] = assay: Anticonvulsant activity in Kunming mouse assessed as protection against subcutaneous pentylenetetrazole-induced seizures at 30 mg/kg, ip after 0.5 hrs; assay type: functional, organism-based; design: dose 30 mg/kg
In short: (§1)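 Male Kunming mice (20 ± 2.0 g) received the compound ip as a suspension in 0.5% methylcellulose at 30, 100 or 300 mg/kg, one to four mice per dose. Pentylenetetrazole in 0.9% saline was given sc at 0.5 h and 4.0 h after dosing. Protection meant no threshold seizure (one clonic spasm episode of at least 5 s). Scored as protected/tested.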

Mus musculus [3] = assay: Anticonvulsant activity in Kunming mouse assessed as protection against subcutaneous pentylenetetrazole-induced seizures at 100 mg/kg, ip after 0.5 hrs; assay type: functional, organism-based; design: dose 100 mg/kg; in short: as §1
Mus musculus [4] = assay: Anticonvulsant activity in Kunming mouse assessed as protection against subcutaneous pentylenetetrazole-induced seizures at 300 mg/kg, ip after 0.5 hrs; assay type: functional, organism-based; design: dose 300 mg/kg; in short: as §1
Mus musculus [5] = assay: Anticonvulsant activity in Kunming mouse assessed as protection against subcutaneous pentylenetetrazole-induced seizures at 30 mg/kg, ip after 4 hrs; assay type: functional, organism-based; design: dose 30 mg/kg; in short: as §1
Mus musculus [6] = assay: Anticonvulsant activity in Kunming mouse assessed as protection against subcutaneous pentylenetetrazole-induced seizures at 100 mg/kg, ip after 4 hrs; assay type: functional, organism-based; design: dose 100 mg/kg; in short: as §1
Mus musculus [7] = assay: Anticonvulsant activity in Kunming mouse assessed as protection against subcutaneous pentylenetetrazole-induced seizures at 300 mg/kg, ip after 4 hrs; assay type: functional, organism-based; design: dose 300 mg/kg; in short: as §1
Mus musculus [8] = assay: Neurotoxicity in Kunming mouse assessed as minimum motor impairment at 30 mg/kg, ip after 0.5 hrs by rotarod test; assay type: toxicity, organism-based; design: dose 30 mg/kg, route intraperitoneal; conditions: in vivo
In short: (§2)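 Rotorod neurotoxicity in male Kunming mice (20 ± 2.0 g) given ip doses of 30, 100 or 300 mg/kg as a suspension in 0.5% methylcellulose, one to four mice per dose. Motor impairment was examined at 0.5 h and 4.0 h after injection. Reported as number of animals showing toxicity/number tested.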

Mus musculus [9] = assay: Neurotoxicity in Kunming mouse assessed as minimum motor impairment at 100 mg/kg, ip after 0.5 hrs by rotarod test; assay type: toxicity, organism-based; design: dose 100 mg/kg, route intraperitoneal; conditions: in vivo; in short: as §2
Mus musculus [10] = assay: Neurotoxicity in Kunming mouse assessed as minimum motor impairment at 300 mg/kg, ip after 0.5 hrs by rotarod test; assay type: toxicity, organism-based; design: dose 300 mg/kg, route intraperitoneal; conditions: in vivo; in short: as §2
Mus musculus [11] = assay: Neurotoxicity in Kunming mouse assessed as minimum motor impairment at 30 mg/kg, ip after 4 hrs by rotarod test; assay type: toxicity, organism-based; design: dose 30 mg/kg, route intraperitoneal; conditions: in vivo; in short: as §2
Mus musculus [12] = assay: Neurotoxicity in Kunming mouse assessed as minimum motor impairment at 100 mg/kg, ip after 4 hrs by rotarod test; assay type: toxicity, organism-based; design: dose 100 mg/kg, route intraperitoneal; conditions: in vivo; in short: as §2
Rattus norvegicus [13] = assay: Anticonvulsant activity in Kunming rat assessed as protection against maximal electroshock-induced seizures at 30 mg/kg, po after 0.25 hrs; assay type: functional
In short: (§3)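 Male Kunming rats (250 ± 5.0 g) were dosed orally at 30 mg/kg, four rats per compound. Seizures were induced by a 150-mA corneal current for 0.2 s at 0.25, 0.5, 1, 2 and 4 h after dosing. Readout was the number of rats out of four protected against hindlimb tonic extension.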

Rattus norvegicus [14] = assay: Anticonvulsant activity in Kunming rat assessed as protection against maximal electroshock-induced seizures at 30 mg/kg, po after 0.5 hrs; assay type: functional; in short: as §3
Rattus norvegicus [15] = assay: Anticonvulsant activity in Kunming rat assessed as protection against maximal electroshock-induced seizures at 30 mg/kg, po after 1 hr; assay type: functional; in short: as §3
Rattus norvegicus [16] = assay: Anticonvulsant activity in Kunming rat assessed as protection against maximal electroshock-induced seizures at 30 mg/kg, po after 2 hrs; assay type: functional; in short: as §3
Rattus norvegicus [17] = assay: Anticonvulsant activity in Kunming rat assessed as protection against maximal electroshock-induced seizures at 30 mg/kg, po after 4 hrs; assay type: functional; in short: as §3
Rattus norvegicus [18] = assay: Neurotoxicity in Kunming rat assessed as minimum motor impairment at 30 mg/kg, po after 0.25 hrs by rotarod test; assay type: toxicity, organism-based; design: dose 30 mg/kg, route oral; conditions: in vivo
In short: (§4)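 Rotorod neurotoxicity in male Kunming rats (250 ± 5.0 g) given 30 mg/kg po, four rats per compound. Motor impairment was assessed at 0.25, 0.5, 1, 2 and 4 h after oral administration.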

Rattus norvegicus [19] = assay: Neurotoxicity in Kunming rat assessed as minimum motor impairment at 30 mg/kg, po after 0.5 hrs by rotarod test; assay type: functional, organism-based; design: dose 30 mg/kg; in short: as §4
Rattus norvegicus [20] = assay: Neurotoxicity in Kunming rat assessed as minimum motor impairment at 30 mg/kg, po after 1 hr by rotarod test; assay type: functional, organism-based; design: dose 30 mg/kg; in short: as §4
Rattus norvegicus [21] = assay: Neurotoxicity in Kunming rat assessed as minimum motor impairment at 30 mg/kg, po after 2 hrs by rotarod test; assay type: functional, organism-based; design: dose 30 mg/kg; in short: as §4
Rattus norvegicus [22] = assay: Neurotoxicity in Kunming rat assessed as minimum motor impairment at 30 mg/kg, po after 4 hrs by rotarod test; assay type: functional, organism-based; design: dose 30 mg/kg; in short: as §4
Mus musculus [23] = assay: Neurotoxicity in Kunming mouse assessed as minimum motor impairment at 300 mg/kg, ip after 4 hrs by rotarod test; assay type: toxicity, organism-based; design: dose 300 mg/kg, route intraperitoneal; conditions: in vivo; in short: as §2
Mus musculus [24] = assay: Anticonvulsant activity in Kunming mouse assessed as protection against maximal electroshock-induced seizures at 100 mg/kg, ip after 4 hrs; assay type: functional, organism-based; design: dose 100 mg/kg
Mus musculus [25] = assay: Anticonvulsant activity in Kunming mouse assessed as protection against maximal electroshock-induced seizures at 300 mg/kg, ip after 4 hrs; assay type: functional, organism-based; design: dose 300 mg/kg
Rattus norvegicus [26] = assay: Anticonvulsant activity in Kunming rat assessed as protection against subcutaneous pentylenetetrazole-induced seizures at 30 mg/kg, po after 1 hr; assay type: functional
Mus musculus [27] = assay: Anticonvulsant activity in ip dosed Kunming mouse assessed as protection against maximal electroshock-induced seizures; assay type: functional
In short: (§5)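 Quantitative phase-II study in groups of 10 male Kunming mice. A range of ip doses in 0.5% carboxymethyl cellulose-0.9% saline (0.1 ml) was given until at least three points fell within 10–90% seizure protection (MES or scPTZ) or minimal neurotoxicity. Rotorod toxicity was read 30 min after dosing.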

Mus musculus [28] = assay: Anticonvulsant activity in ip dosed Kunming mouse assessed as protection against subcutaneous pentylenetetrazole-induced seizures; assay type: functional; in short: as §5
[29] = Neurotoxicity in ip dosed Kunming mouse assessed as minimum motor impairment by rotarod test; assay type: toxicity, organism-based; conditions: in vivo; in short: as §5
Mus musculus [30] = assay: Protective index, ratio of TD50 for neurotoxicity in ip dosed Kunming mouse to ED50 for Kunming mouse by MES test; assay type: functional
Mus musculus [31] = assay: Protective index, ratio of TD50 for neurotoxicity in ip dosed Kunming mouse to ED50 for Kunming mouse by sPTZ test; assay type: functional
Mus musculus [32] = assay: Anticonvulsant activity in ip dosed Kunming mouse assessed as time peak effect; assay type: functional

Structure (SMILES) | Activity (Mus musculus [1]) | Activity (Mus musculus [2]) | Activity (Mus musculus [3]) | Activity (Mus musculus [4]) | Activity (Mus musculus [5]) | Activity (Mus musculus [8]) | Activity (Mus musculus [9]) | Activity (Mus musculus [10]) | Activity (Mus musculus [11]) | Activity (Mus musculus [12]) | Activity (Rattus norvegicus [13]) | Activity (Rattus norvegicus [14]) | Activity (Rattus norvegicus [15]) | Activity (Rattus norvegicus [16]) | Activity (Rattus norvegicus [17]) | Activity (Rattus norvegicus [18]) | Activity (Rattus norvegicus [19]) | Activity (Rattus norvegicus [20]) | Activity (Rattus norvegicus [21]) | Activity (Rattus norvegicus [22]) | also measured
CN1C(=O)NC2(CC2c2ccccc2)C1=O (stereo not given) | Active | inactive | inactive | inactive | inactive | Non-toxic | Non-toxic | Toxic | Non-toxic | Non-toxic | inactive | 25% | inactive | inactive | inactive | Non-toxic | Not toxic | Not toxic | Not toxic | Not toxic | Activity (Mus musculus [6]): inactive; Activity (Mus musculus [7]): inactive
CCCCC1CC12NC(=O)N(C)C2=O (stereo not given) | Active | Active | – | – | inactive | Non-toxic | Non-toxic | Non-toxic | Non-toxic | Non-toxic | 25% | inactive | 50% | inactive | inactive | Non-toxic | Not toxic | Not toxic | Not toxic | Not toxic | Activity (Mus musculus [6]): inactive; Activity (Mus musculus [23]): Non-toxic
CN1C(=O)NC2(CC2c2ccc(S(C)(=O)=O)cc2)C1=O (stereo not given) | Active | Active | Active | Active | inactive | Non-toxic | Non-toxic | – | Non-toxic | Non-toxic | inactive | 50% | 50% | 75% | 75% | Non-toxic | Not toxic | Not toxic | Not toxic | Not toxic | Activity (Mus musculus [24]): Active; Activity (Mus musculus [25]): Active; Activity (Mus musculus [23]): Non-toxic; Activity (Rattus norvegicus [26]): 25%; ED50 (Mus musculus [27]): 12.5 mg/kg; ED50 (Mus musculus [28]): 427 mg/kg; TD50 [29]: 310 mg/kg; PI (Mus musculus [30]): 24.8; PI (Mus musculus [31]): 0.73; Time (Mus musculus [32]): 0.5 h
CN1C(=O)NC2(CC2c2ccc(F)cc2)C1=O (stereo not given) | Active | Active | Active | Active | inactive | Non-toxic | Non-toxic | Non-toxic | Non-toxic | Non-toxic | inactive | 25% | inactive | 25% | inactive | Non-toxic | Not toxic | Not toxic | Not toxic | Not toxic | Activity (Mus musculus [24]): Active; Activity (Mus musculus [25]): Active; Activity (Mus musculus [23]): Non-toxic; Activity (Rattus norvegicus [26]): 25%
